Among the data in ChEMBL document CHEMBL1152355, “Application of a 3,3-diphenylpentane skeleton as a multi-template for creation of HMG-CoA reductase inhibitors” (Bioorg Med Chem Lett, 2009) are IC50 values, retold here.

For assay [1], the target named is T1, 3-hydroxy-3-methylglutaryl-coenzyme A reductase (Rattus norvegicus, UniProt P51639).
T1 sequence (P51639 whole entry): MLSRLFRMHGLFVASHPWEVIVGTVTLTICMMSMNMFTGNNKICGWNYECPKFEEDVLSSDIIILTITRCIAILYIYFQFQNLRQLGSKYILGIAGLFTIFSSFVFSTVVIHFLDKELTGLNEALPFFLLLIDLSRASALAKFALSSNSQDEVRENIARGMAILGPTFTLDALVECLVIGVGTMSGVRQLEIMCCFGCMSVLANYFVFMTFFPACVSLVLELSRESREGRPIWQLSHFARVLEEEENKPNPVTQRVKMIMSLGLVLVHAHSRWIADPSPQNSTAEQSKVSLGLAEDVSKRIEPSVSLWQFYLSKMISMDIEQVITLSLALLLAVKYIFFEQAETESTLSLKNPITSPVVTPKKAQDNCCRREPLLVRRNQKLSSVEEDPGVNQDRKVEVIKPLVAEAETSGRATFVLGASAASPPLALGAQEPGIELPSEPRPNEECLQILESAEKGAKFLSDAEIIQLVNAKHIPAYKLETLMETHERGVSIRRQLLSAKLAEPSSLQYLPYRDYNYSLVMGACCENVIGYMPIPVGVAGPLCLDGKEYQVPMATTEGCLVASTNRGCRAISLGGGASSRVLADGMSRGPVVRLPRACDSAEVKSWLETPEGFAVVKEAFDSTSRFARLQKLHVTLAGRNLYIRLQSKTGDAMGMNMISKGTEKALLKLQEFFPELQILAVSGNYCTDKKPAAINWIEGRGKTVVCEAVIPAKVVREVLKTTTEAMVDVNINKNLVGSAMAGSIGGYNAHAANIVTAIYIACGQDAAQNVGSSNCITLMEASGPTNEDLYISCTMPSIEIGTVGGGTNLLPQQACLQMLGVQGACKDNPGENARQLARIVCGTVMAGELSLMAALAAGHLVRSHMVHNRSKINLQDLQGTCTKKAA
Description: Inhibition of rat HMG-CoA reductase using 0.37 MBq DL-[3-14C]HMG-CoA. Put shortly:
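Method B used the lower substrate level, 0.37 MBq DL-[3-14C]HMG-CoA, with rat microsomal fraction (10 mg protein) at 37 °C for 30 min. Stopped with 2 M HCl, with conversion to mevalonolactone. Separation was on silica TLC with acetone/benzene 1:1, and radioactivity per spot was quantified by bioimaging. The IC50 was taken from this readout.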

Assay [2] concerns the target T1, 3-hydroxy-3-methylglutaryl-coenzyme A reductase. Description: Inhibition of rat HMG-CoA reductase using 3.7 MBq DL-[3-14C]HMG-CoA. Put shortly:
(§1)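 Rat HMG-CoA reductase (method A): 3.7 MBq DL-[3-14C]HMG-CoA with 10 mg microsomal protein, 37 °C for 30 min. The reaction was stopped with 2 M HCl and metabolites were converted to mevalonolactone. Products were separated by silica TLC in acetone/benzene (1:1 v/v), and spot radioactivity was read by bioimaging analyzer.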

For assay [3] the target is unchanged. The experiment in a line: Inhibition of rat HMG-CoA reductase at 100 mM using 3.7 MBq DL-[3-14C]HMG-CoA. The method, boiled down: as §1

As for `CCC(CC)(c1ccccc1)c1ccc(/C=C/[C@@H](O)C[C@@H](O)CC(=O)O)c(C(C)C)c1`, the concentration for half-maximal inhibition (IC50) – broadly, the concentration needed to halve the response being measured – in assay [1] was found to be 1800 nM. This counts as single-digit micromolar.

With `CCC(CC)(c1cccc(F)c1)c1ccc(/C=C/[C@@H](O)C[C@@H](O)CC(=O)O)c(C(C)C)c1`, the IC50 in assay [2] came out at 92000 nM. In the case of `CCC(CC)(c1ccc(F)cc1)c1ccc(/C=C/[C@@H](O)C[C@@H](O)CC(=O)[O-])cc1.[Na+]`, in assay [3], the IC50 entry is “Not Active”.

With `CCC(CC)(c1ccccc1)c1ccc(/C=C/[C@@H](O)C[C@@H](O)CC(=O)O)c(-c2ccc(F)cc2)c1`, the midpoint of inhibition in assay [1], the IC50, lay at 150 nM.

With `CC[C@H](C)C(=O)O[C@H]1CCC=C2C=C[C@H](C)[C@H](CC[C@@H]3C[C@@H](O)CC(=O)O3)[C@H]21` [MEVASTATIN], in assay [1], the midpoint of inhibition, the IC50, lay at 40 nM. This IC50 lies about 3.8-fold lower than the previous one.
